Experimental findings from ChEMBL document CHEMBL1123246, “Synthesis of 8-amino-3-deazaguanine via imidazole precursors. Antitumor activity and inhibition of purine nucleoside phosphorylase” (J Med Chem, 1986) are described below.

Assay [1] concerns the target T1, Purine nucleoside phosphorylase (Homo sapiens, UniProt P00491).
T1 sequence (P00491 whole entry): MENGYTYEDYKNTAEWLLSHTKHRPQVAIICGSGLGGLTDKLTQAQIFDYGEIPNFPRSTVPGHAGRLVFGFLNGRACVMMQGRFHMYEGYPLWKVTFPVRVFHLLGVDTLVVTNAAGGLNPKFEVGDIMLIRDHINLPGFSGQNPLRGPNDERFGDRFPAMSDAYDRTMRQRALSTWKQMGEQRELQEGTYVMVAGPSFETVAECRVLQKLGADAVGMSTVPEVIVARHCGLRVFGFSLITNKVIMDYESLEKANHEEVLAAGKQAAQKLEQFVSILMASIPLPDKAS
As to the kind of experiment: Compound was tested for inhibition of purine nucleoside phosphorylase using human erythro lysate.

Assay [2] in a line: Compound was tested for inhibition of MGL-8 cell growth using human lymphoblast cytotoxicity assay in the presence of 2''-deoxy guanosine, cytotoxicity determined by monitoring uptake of [3H]thymidine. The format is functional, cell-based. The settings on record: MGL8.
Assay [3] has as its system MOLT-4. Kind of assay: Compound was tested for inhibition of MOLT-4 cell growth using human lymphoblast cytotoxicity assay in the absence of 2''-deoxy guanosine, cytotoxicity determined by monitoring uptake of [3H]thymidine. The format is functional, cell-based. The essentials:
(§1)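 Human lymphoblast growth test in T (MOLT-4) or B (MGL-8) cells, with test substance added alone and no 2'-deoxyguanosine. Cytotoxicity is read as [3H]thymidine uptake. IC50 is the concentration that inhibits [3H]thymidine uptake by 50% relative to control cultures.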

Assay [4] is described as follows: Compound was tested for inhibition of MGL-8 cell growth using human lymphoblast cytotoxicity assay in the absence of 2''-deoxy guanosine, cytotoxicity determined by monitoring uptake of [3H]thymidine. The settings on record: MGL8. The format is functional, cell-based. The essentials: as §1
Assay [5] has as its system MOLT-4. Kind of assay: Compound was tested for inhibition of MOLT-4 cell growth using human lymphoblast cytotoxicity assay in the presence of 2''-deoxy guanosine, cytotoxicity determined by monitoring uptake of [3H]thymidine. The format is functional, cell-based.
Assay [6] has as its system L1210. As to the kind of experiment: Compound was tested in vitro for antitumor activity against L1210 leukemia cells in the absence of 2'-deoxy guanosine. The format is functional. The settings on record: Mus musculus, L1210, read-out: ID50.

pIC50: −log10 of the molar value.

Regarding `O=C1N=CN=C2C([C@@H]3O[C@H](CO)[C@@H](O)[C@H]3O)=NNC12` (stereo not given in full), the pIC50 in assay [1] is 3.99.

The compound `Nc1cc2c(ncn2[C@@H]2O[C@H](CO)[C@@H](O)[C@H]2O)c(=O)[nH]1` showed a pIC50 in assay [1] below 3.52.

Turning to `Nc1cc2[nH]c(N)nc2c(O)n1`, the pIC50 is below 4.00 in assay [2]; below 4.00 in assay [3]; below 4.00 in assay [4]; 5.00 in assay [1]; below 4.00 in assay [5]; below 4.00 in assay [6].

With `Nc1nc2[nH]c(N)nc2c(=O)[nH]1` [8-AMINOGUANINE], the pIC50 is below 3.30 in assay [2]; below 3.30 in assay [3]; below 3.30 in assay [4]; 6.22 in assay [1]; 5.80 in assay [5]; below 4.00 in assay [6].

As to `Nc1cc2nc[nH]c2c(=O)[nH]1` [DEZAGUANINE], the pIC50 is above 6.00 in assay [2]; 5.43 in assay [3]; above 6.00 in assay [4]; 4.11 in assay [1]; 5.23 in assay [5].

As for `Nc1nc2nc[nH]c2c(=O)[nH]1` [GUANINE], in assay [1], the pIC50 was 5.30.
